In ChEMBL document CHEMBL4813988, “Design and synthesis of N-(3-sulfamoylphenyl)amides as Trypanosoma brucei leucyl-tRNA synthetase inhibitors” (Eur J Med Chem, 2021):

Columns and labels:
[1] = Inhibition of Trypanosoma brucei LeuRS expressed in Escherichia coli BL21 (DE3)-RIPL cells preincubated for 20 mins in presence of [14C]leucine followed by incubation with ATP for 15 mins by liquid scintillation counting method
Trypanosoma brucei = assay: Potency index, ratio of IC50 of ZCL539 to IC50 of compound for inhibition of Trypanosoma brucei LeuRS expressed in Escherichia coli BL21 (DE3)-RIPL cells preincubated for 20 mins in presence of [14C]leucine followed by incubation with ATP for 15 mins by liquid scintillation counting method; details: time 35.0 min
[2] = test system: Trypanosoma brucei brucei; assay: Antitrypanosomal activity against bloodstream form of Trypanosoma brucei brucei 221 assessed as parasite growth inhibition incubated for 72 hrs by resazurin staining based assay; type: functional, organism-based; details: Trypanosoma brucei, 221, 72 h
In short: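 Trypanosomes kept in log phase in complete HMI-11 by subculture every 2-3 days, counted by hemocytometer, plated at final 1.0 × 10⁵/mL with serially DMSO-diluted compound (final 0.4% DMSO), triplicate wells. 72 h at 37 °C, 5% CO₂; resazurin added, further 5 h. Fluorescence ex 544/em 590 nm; triplicates averaged, IC₅₀ from sigmoidal dose-response fit.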

IC50 [2]	Structure (SMILES)	IC50 [1] [µM]	Ratio IC50 (Trypanosoma brucei)
	CC(C)C[C@H](N)C(=O)NS(=O)(=O)c1cccc(NC(=O)c2ccc([N+](=O)[O-])cc2)c1	14.7	
	CC(C)C[C@H](N)C(=O)NS(=O)(=O)c1ccc(NC(=O)c2ccc(Br)cc2)cc1	31.2	
	CC(C)C[C@H](N)C(=O)Nc1ccc(S(=O)(=O)NC(=O)[C@@H](N)CC(C)C)cc1	107	
	Cc1ccc(C(=O)Nc2ccc(S(=O)(=O)NC(=O)[C@@H](N)CC(C)C)cc2)cc1	39.1	
	CC(C)C[C@H](N)C(=O)NS(=O)(=O)c1cccc(NC(=O)c2ccc(-c3ccccc3)cc2)c1	5.8	
	CC(C)C[C@H](N)C(=O)NS(=O)(=O)c1ccc(NC(=O)c2cccc([N+](=O)[O-])c2)cc1	> 1000	
	CCCCOc1ccc(C(=O)Nc2cccc(S(=O)(=O)NC(=O)[C@@H](N)CC(C)C)c2)cc1	0.8	
	Cc1cccc(C(=O)Nc2cccc(S(=O)(=O)NC(=O)[C@@H](N)CC(C)C)c2)c1	9.5	
	CC(C)C[C@H](N)C(=O)NS(=O)(=O)c1cccc(NC(=O)c2ccc(O)cc2)c1	0.3	
	CC(C)C[C@H](N)C(=O)NS(=O)(=O)c1cccc(NC(=O)c2ccc(F)cc2)c1	6.4	
	Cc1cccc(C(=O)Nc2ccc(S(=O)(=O)NC(=O)[C@@H](N)CC(C)C)cc2)c1	59.7	
	CC(C)C[C@H](N)C(=O)NS(=O)(=O)c1cccc(NC(=O)c2ccccc2[N+](=O)[O-])c1	11.5	
	CC(C)C[C@H](N)C(=O)NS(=O)(=O)c1cccc(NC(=O)c2cccc(-c3ccccc3)c2)c1	3.6	
	COc1cccc(-c2cccc(C(=O)Nc3cccc(S(=O)(=O)NC(=O)[C@@H](N)CC(C)C)c3)c2)c1	3.6	
	CC(C)C[C@H](N)C(=O)NS(=O)(=O)c1cccc(NC(=O)c2ccc(Cl)cc2)c1	4.9	
	CC(C)C[C@H](N)C(=O)NS(=O)(=O)c1cccc(NC(=O)c2cccc([N+](=O)[O-])c2)c1	8.6	
	Cc1ccccc1C(=O)Nc1cccc(S(=O)(=O)NC(=O)[C@@H](N)CC(C)C)c1	14.3	
69.8 µM	CC(C)C[C@H](N)C(=O)NS(=O)(=O)c1cccc(NC(=O)c2ccc(OCc3ccccc3)cc2)c1	0.25	700
	CCOc1ccc(C(=O)Nc2cccc(S(=O)(=O)NC(=O)[C@@H](N)CC(C)C)c2)cc1	0.5	
	CC(C)C[C@H](N)C(=O)NS(=O)(=O)c1cccc(NC(=O)c2ccc(OC(C)C)cc2)c1	3.9	

IC50 [2]	Structure (SMILES)	IC50 [1] [µM]	Ratio IC50 (Trypanosoma brucei)
	COc1ccc(C(=O)Nc2cccc(S(=O)(=O)NC(=O)[C@@H](N)CC(C)C)c2)cc1OC	0.66	
	CC(C)C[C@H](N)C(=O)NS(=O)(=O)c1cccc(NC(=O)c2ccco2)c1	3.7	
	CC(C)C[C@H](N)C(=O)NS(=O)(=O)c1ccc(NC(=O)c2ccc(Cl)cc2)cc1	116	
	CC(C)C[C@H](N)C(=O)NS(=O)(=O)c1cccc(NC(=O)c2ccc(Br)cc2)c1	5.2	
	CC(C)C[C@H](N)C(=O)NS(=O)(=O)c1ccc(NC(=O)c2ccc([N+](=O)[O-])cc2)cc1	32.7	
	CC(C)C[C@H](N)C(=O)NS(=O)(=O)c1cccc(NC(=O)c2ccccc2)c1	9.4	
	CC(C)C[C@H](N)C(=O)NS(=O)(=O)c1cccc(NC(=O)c2cccc(Oc3ccccc3)c2)c1	8.6	
	CC(C)C[C@H](N)C(=O)NS(=O)(=O)c1ccc(NC(=O)c2ccccc2)cc1	96	
	Cc1ccc(C(=O)Nc2cccc(S(=O)(=O)NC(=O)[C@@H](N)CC(C)C)c2)cc1	14	
	CC(C)C[C@H](N)C(=O)NS(=O)(=O)c1ccc(NC(=O)c2cccc(Cl)c2)cc1	42.8	
	NS(=O)(=O)c1ccc(NC(=S)NC(=O)COc2ccc(Br)cc2Cl)cc1	174	
	COc1ccc(-c2cccc(C(=O)Nc3cccc(S(=O)(=O)NC(=O)[C@@H](N)CC(C)C)c3)c2)cc1	1.8	
	CC(C)C[C@H](N)C(=O)NS(=O)(=O)c1cccc(NC(=O)OCc2ccccc2)c1	4	
	CC(C)C[C@H](N)C(=O)NS(=O)(=O)c1cccc(NC(=O)c2cccs2)c1	6.2	
	COc1cccc(C(=O)Nc2cccc(S(=O)(=O)NC(=O)[C@@H](N)CC(C)C)c2)c1	2.4	
7 ng/mL	Cc1ccc(C(=O)Nc2ccc(S(=O)(=O)O)c3cc(S(=O)(=O)O)cc(S(=O)(=O)O)c23)cc1NC(=O)c1cccc(NC(=O)Nc2cccc(C(=O)Nc3cc(C(=O)Nc4ccc(S(=O)(=O)O)c5cc(S(=O)(=O)O)cc(S(=O)(=O)O)c45)ccc3C)c2)c1 [SURAMIN]		
	COc1ccc(C(=O)Nc2cccc(S(=O)(=O)NC(=O)[C@@H](N)CC(C)C)c2)cc1	0.24	> 700
9 ng/mL	N=C(N)c1ccc(OCCCCCOc2ccc(C(=N)N)cc2)cc1 [PENTAMIDINE]		
	CC(C)C[C@H](N)C(=O)NS(=O)(=O)c1cccc(NC(=O)c2ccc(Oc3ccccc3)cc2)c1	1.3	
	COc1cc(C(=O)Nc2cccc(S(=O)(=O)NC(=O)[C@@H](N)CC(C)C)c2)cc(OC)c1OC	1.48	
